From PubChem BioAssay
Rtt109 HAT inh = inhibitors of C. albicans Rtt109/Vps75 HAT, primary screen, biochemical, ThioGlo CoA-SH fluorescence, plate reader | inhibition, % at 34.9 µM | 330,000 tested, 0.16% active | Histone acetyltransferase RTT109 (Candida albicans (strain SC5314 / ATCC MYA-2876)), … | purified Rtt109/Vps75, 4 h;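 active = inhibition of at least 50% in every replicate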
Target sequence (Q5AAJ8 whole entry, looked up): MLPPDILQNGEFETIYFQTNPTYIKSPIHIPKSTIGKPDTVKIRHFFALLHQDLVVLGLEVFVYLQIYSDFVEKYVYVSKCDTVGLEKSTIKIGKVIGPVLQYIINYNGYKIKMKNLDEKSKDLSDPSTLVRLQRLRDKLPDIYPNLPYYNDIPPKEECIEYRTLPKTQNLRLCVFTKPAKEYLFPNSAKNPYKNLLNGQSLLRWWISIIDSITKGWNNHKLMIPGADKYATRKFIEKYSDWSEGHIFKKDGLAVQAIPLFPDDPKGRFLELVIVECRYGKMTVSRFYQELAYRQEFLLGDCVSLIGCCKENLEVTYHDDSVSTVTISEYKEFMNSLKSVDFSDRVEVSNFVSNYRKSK
PGC1a acetyl inh = inhibitors of PGC1a acetylation signal, primary screen, cell-based, U2OS, AlphaScreen, inhibitor mode. AlphaScreen anti-acetyl-lysine; with virally co-expressed GCN5 acetyltransferase. inhibition, % at 15.6 µM. 350,000 tested, 0.17% active. AID 651687, 2012;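 active = every replicate shows inhibition of at least 40%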
S100A4 MyoIIA = inhibitors of S100A4-myosin IIA peptide binding, primary screen, biochemical, fluorescence polarization, TAMRA-MyoIIA peptide; Protein S100-A4 (Homo sapiens), P26447; inhibition, % at 10.7 µM; 360,000 tested, 0.14% active; AID 652163, 2013;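 active = mean inhibition of at least 70% across replicates, with every replicate also reaching that level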
Target sequence (P26447 whole entry, looked up): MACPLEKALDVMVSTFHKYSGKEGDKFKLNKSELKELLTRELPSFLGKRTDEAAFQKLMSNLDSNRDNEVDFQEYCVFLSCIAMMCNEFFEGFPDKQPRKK
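assay system = human S100A4 monomer with TAMRA-labelled myosin IIA peptide | also added = labelled myosin peptide probe, 5 nM | incubation = 5 min between mix addition and reading | control set = DMSO and TFP controls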
ERAP1 HTS inh = human ERAP1 aminopeptidase inhibitors, primary screen, biochemical, single point, plate reader; recombinant ERAP1, Leu-AMC fluorescence, 60 min; inhibition, % at 10.7 µM; 340,000 tested, 0.15% active; AID 652197, 2013;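 active = mean replicate inhibition of at least 30%, or all replicates individually reaching that 30% level; inactive = mean below 30% and not every replicate reaching it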
C2C12 statin = suppressors of statin myotoxicity in C2C12 myotubes, primary screen, cell-based, single point, plate reader; C2C12 myotubes + simvastatin, ATP luminescence, 48 h; scaled: DMSO 0, geranylgeraniol control 100; 330,000 tested, 0.78% active; rescue of ATP level, % at 7.49 µM; AID 602340, 2012;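 active = mean ATP rescue above about 67%, or every replicate alone reaching that limit, limit read from the data, passing the limit was not always enough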;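 note: myotubes were challenged with 10 µM simvastatin during compound exposure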
Hits are given with their value; n = inactive; x = no result shown; + = active, no number; ! = not confirmed by another sample. Compounds with a hit are over-represented: about 0.98% of the library has one in this group of screens.

SMILES | Rtt109 HAT inh | PGC1a acetyl inh | S100A4 MyoIIA | ERAP1 HTS inh | C2C12 statin
C[C@@H]1CN([C@@H](C)CO)C(=O)c2cc(NC(=O)Nc3ccc(F)cc3)ccc2O[C@@H](C)CCCCO[C@H]1CN(C)Cc1ccncc1 | x | n | x | x | 107
COc1ccc(Cn2c(CCC(=O)N3CCN(c4ccccn4)CC3)nc3ncccc3c2=O)cc1 | n | n | x | x | 88
CCOC(=O)c1ccc(N2C(=O)CC(SCC(=O)Nc3ccc(S(N)(=O)=O)cc3)C2=O)cc1 (stereo not drawn) | x | x | n | n | x
Cn1ncc(C#N)c1/N=C/N1CCOCC1 | n | n | x | x | 117
Cc1[nH]c2ccc(C(C)C)cc2c1CC(=O)O | n | 76 | n | x | n
CCC(C)(CCNC(=O)Cc1ccccc1)c1ccccc1OC (stereo not drawn) | n | n | n | n | 121.1
COc1ccc(S(=O)(=O)Nc2ccc3c(c2)C(=O)N([C@@H](C)CO)C[C@@H](C)[C@@H](CN(C)S(=O)(=O)c2cn(C)cn2)OCCCC[C@@H](C)O3)cc1 | x | n | n | n | x
CCC(=O)Nc1ccc2c(c1)OC[C@@H](C)N(Cc1ccccc1OC)C[C@@H](C)[C@@H](OC)CN(C)C2=O | x | n | n | n | n
O=C(C1=C[C@H](c2ccc(Br)cc2)C[C@H](OCc2ccc(CO)cc2)O1)N1CCCCCCC1 | x | n | n | n | x
Cc1cccc(NC(=O)c2ccc(OC3CSC3)cc2)c1 | n | n | x | x | 105.2
Cn1cnnc1SCC(=O)Nc1ccccc1 | n | n | n | n | n
Oc1ccccc1/C=N/Nc1nc2ccccc2o1 | n | 41.2 | n | n | n
CC(C)c1nc(SCC(=O)Nc2ccc(N3CCOCC3)cc2)c2ccccc2n1 | + | x | x | x | x
CCOc1ccccc1NC(=O)c1ccccc1N(C)S(C)(=O)=O | n | n | x | x | 151.2
COCCN(CC(=O)Nc1cccc(C)c1C)C(=O)CN1C(=O)NC2(CCCCC2)C1=O | n | n | n | 45.0 | n
COc1ccc(NC(=O)CN2CCCN(S(=O)(=O)c3ccc(F)cc3)CC2)c(OC)c1 | n | n | n | n | 94
CC/C(=N\O)c1ccc(OC)c(OC)c1 | n | n | x | x | x
CO[C@@H]1CN(C)C(=O)c2ccc(NC(=O)c3ccc4c(c3)OCO4)cc2OC[C@@H](C)N(Cc2ccc3c(c2)OCO3)C[C@H]1C | x | n | 79.6 | n | n
CC1CN(Cc2cc(=O)oc3cc(O)c(Cl)cc23)CC(C)O1 (stereo not drawn) | n | n | n | 60 | n
COc1ccc(N2C(=O)CC(C#N)=C2N)cc1 | n | n | n | n | x
COc1ccc2c(c1)[N+](C)(C)C(C)(C)C=C2C | n | x | n | 44.8 | x
Cc1noc(C)c1NC(=O)Nc1ccc2c(c1)C(=O)N([C@H](C)CO)C[C@@H](C)[C@H](CN(C)S(=O)(=O)c1ccccc1)OCCCC[C@H](C)O2 | x | n | n | n | x
COc1cc2oc3ccccc3c2cc1N(CC(=O)N1CCCCC1)S(=O)(=O)c1ccc(C)cc1 | n | n | x | x | 106
O=C(NCC1CC1)[C@@H]1[C@@H](CO)[C@@H]2Cn3c(cccc3=O)[C@@H]2N1C(=O)CC1CC1 | x | x | n | n | n
COc1cccc(-c2ccc3c(c2)[C@@H]2[C@@H](CCN2C(=O)NC2CCCC2)[C@@H](CO)N3C)c1 | x | n | n | n | n
SMILES | Rtt109 HAT inh | PGC1a acetyl inh | S100A4 MyoIIA | ERAP1 HTS inh | C2C12 statin
C[C@@H]1CN([C@H](C)CO)C(=O)c2cc(NC(=O)Nc3ccc(C(F)(F)F)cc3)ccc2O[C@@H]1CN(C)Cc1ccc(C(=O)Nc2ccccc2N)cc1 | x | n | n | n | 113
Cc1ccsc1/C=C1/SC(=O)N(CC(=O)N2CCOCC2)C1=O | n | n | x | x | n
COc1ccc(NC(=O)[C@H](Cc2c[nH]c3ccccc23)NC(=O)[C@@H]2Cc3ccccc3CN2)cc1 | n | 63.5 | n | x | n
COc1ccc(S(=O)(=O)Nc2ccc3c(c2)C(=O)N([C@@H](C)CO)C[C@@H](C)[C@H](CN(C)Cc2ccccc2)O3)cc1 | x | n | n | n | n
CCCC(=O)Nc1ccc2c(c1)OC[C@H](C)N(C(=O)c1cnccn1)C[C@H](C)[C@H](OC)CN(C)C2=O | x | n | n | n | n
O=C(C[C@H]1C[C@H]2c3cc(NC(=O)C4CCC4)ccc3O[C@H]2[C@H](CO)O1)NCc1ccc2c(c1)OCO2 | x | n | n | n | n
COc1cccc(C(=O)Nc2ccc(N(C)C)cc2)c1OC | n | n | x | x | 90
C[C@H](CO)N1C[C@H](C)[C@H](CN(C)CC2CC2)Oc2cc(C#Cc3ccccc3F)ccc2S1(=O)=O | x | n | n | n | n
COc1ccccc1NC(=O)N[C@@H]1C=C[C@@H](CC(=O)NCc2ccc(Cl)c(Cl)c2)O[C@H]1CO | x | n | n | n | n
CCc1nnc(SCC(=O)Nc2ccc(C(C)=O)cc2)nc1CC | n | n | x | x | 112.5
COc1ccc(C2(CNC(=O)CCC(=O)O)CCCC2)cc1 | n | n | x | x | 86
COc1ccc(S(=O)(=O)N2CCN(Cc3ccc(Cl)cc3)CC2)cc1 | n | x | x | x | n
CN1C(=O)c2cc(NC(=O)c3cnccn3)ccc2OC[C@H]2O[C@@H](CC(=O)NC3CCC3)CC[C@@H]21 | x | n | n | n | n
CCCC(=O)Nc1ccc2c(c1)OC[C@@H](C)N(CCC(F)(F)F)C[C@H](C)[C@H](OC)CN(C)C2=O | x | n | n | n | n
CO[C@@H]1CN(C)C(=O)c2cc(NS(=O)(=O)CC(F)(F)F)ccc2OC[C@@H](C)N(C)C[C@H]1C | x | x | 105.9 | n | n
O=C(CN1CCOCC1)N[C@@H]1CC[C@H](CCNC(=O)Nc2cc(F)ccc2F)O[C@H]1CO | x | n | n | n | n
CCCn1c(-c2cccnc2Cl)nc2cc(Cl)c(Cl)cc21 | n | n | n | n | 72.2
C[C@@H]1CN([C@@H](C)CO)C(=O)c2cccc(NC(=O)C3CC3)c2O[C@@H]1CN(C)S(C)(=O)=O | x | n | 123.6 | n | n
CC(C)(CSc1ncccn1)NS(=O)(=O)c1ccccc1 | n | n | n | n | 119.6
CCOC(=O)c1c(N)c(C#N)c2n1CCCC2 | n | n | x | x | 113
CO[C@@H]1CN(C)C(=O)c2cc(NC(=O)Nc3ccc(C(F)(F)F)cc3)ccc2OC[C@@H](C)NC[C@@H]1C | x | n | n | n | n
CCn1c(C)[n+](CC)c2ccc(S(=O)(=O)N(C)C)cc21 | n | n | n | 39 | n
Cc1cc(N2CCN(c3nnnn3-c3ccccc3)CC2)n2ncnc2n1 | n | n | x | x | 110.8
C[C@H](CO)N1C[C@H](C)[C@@H](CN(C)S(=O)(=O)CC(F)(F)F)OCc2ccccc2-c2c(n(C)c3ccccc23)C1=O | x | n | n | n | x
Cc1cccc(NC(=O)CN2C(=O)NC3(CCCCCCC3)C2=O)c1C | n | n | n | n | n
